Assay outcomes deposited in PubChem BioAssay by several laboratories.
An excerpt weighted towards active compounds, which were near 1.9% of everything screened.
IMP-1 inhibitor = blocks Pseudomonas aeruginosa IMP-1 metallo-beta-lactamase. purified IMP-1, nitrocefin hydrolysis, epi-absorbance fluorescence. inhibition, % at 5.6 µM. 290,000 tested, 0.45% active;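 active means inhibition above the mean plus 3 SD of all compounds in the same screening run, cut at about 4.5% in these data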;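 further: 0% = IMP-1 with DMSO and 100% = DMSO wells lacking enzyme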
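System: purified IMP-1; amount: IMP-1 0.2 nM before substrate addition; compound: single dose, 5.6 µM; times: 25 °C, 15 min preincubation, 25 min reaction; signal: Epi-absorbance via hydrolysed-nitrocefin quenching of white-plate fluorescence, 480/530 nm, EDTA stop; benchmarks: DMSO with and without IMP-1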
UBC9 SUMO inh = SUMOylation inhibition | inhibition, % at 35 µM | P63279 | 290,000 tested, 0.36% active | HTRF SUMOylation assay, SAE1/SAE2 + UBC9, in vitro | AID 2006; in the data active means inhibition above about 50%, passing the limit was not always enough
T cell modulator = T cell immune modulators affecting CD8 T cell-vesicle binding. 2C CD8+ T cell-vesicle binding, flow cytometry; hits give low values. 330,000 tested, 0.068% active. response (vesicle binding), % at 7 µM;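 active means response, share of CD8 T cells binding vesicles, and their 90th percentile fluorescence all below set limits, cut at about 80% in these data, passing the limit was not always enough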;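 further: values below 100% mean blocked vesicle binding to the CD8+ T cells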
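Material: 2C TCR transgenic mouse naive CD8+ T cells, MACS-purified. Also added: QL9-charged Drosophila Ld/ICAM-1/B7-1 vesicles. Timing: binding 1.5 h at 37 °C. Measured by: high-throughput flow cytometry with anti-B7-1 and anti-CD8 staining. Read-out: percent CD8+ FL2 mean versus row control. Controls: Unloaded micro-vesicles (low), QL9 vesicles with 0.7% DMSO (high).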
VIM-2 inhibitor = blocks Pseudomonas aeruginosa VIM-2 metallo-beta-lactamase; 290,000 tested, 0.89% active; inhibition, % at 5.6 µM; purified VIM-2, nitrocefin hydrolysis, epi-absorbance fluorescence; AID 1527;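 active means inhibition above the mean of all tested compounds plus 3 SD, cutoff set per screening run, cut at about 7.5% in these data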;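 further: red hydrolysis product quenches plate fluorescence so inhibitors raise well fluorescence; 0% = enzyme with DMSO and 100% = DMSO without enzyme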
CTSL1 counter = counter-screen for PFM18AAP inhibitors: inhibitors of F. hepatica cathepsin L1. recombinant F. hepatica cathepsin L1, Z-Leu-Arg-MCA fluorescence. inhibition, % at 5.96 µM. 300,000 tested, 0.49% active;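 active means inhibition above the mean of all tested compounds plus 3 SD, set per screening campaign, cut at about 17% in these data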;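 further: 0% = plate median of test compound wells and 100% = 1 µM Z-Phe-Ala-diazomethylketone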
p-CIP stab down = lowers stability of the mouse p/CIP coactivator protein; F442A p/CIP-EGFP cells, EGFP fluorescence, 16 h; decrease of EGFP signal, % at 10 µM; 290,000 tested, 0.01% active; Q05BA5;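 active means EGFP signal decrease of at least 30% at 10 µM or well 3 SD below plate mean, unless failing retest; inactive means the rest, including hits failing retest or dose response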
Target sequence (Q05BA5 1-1403): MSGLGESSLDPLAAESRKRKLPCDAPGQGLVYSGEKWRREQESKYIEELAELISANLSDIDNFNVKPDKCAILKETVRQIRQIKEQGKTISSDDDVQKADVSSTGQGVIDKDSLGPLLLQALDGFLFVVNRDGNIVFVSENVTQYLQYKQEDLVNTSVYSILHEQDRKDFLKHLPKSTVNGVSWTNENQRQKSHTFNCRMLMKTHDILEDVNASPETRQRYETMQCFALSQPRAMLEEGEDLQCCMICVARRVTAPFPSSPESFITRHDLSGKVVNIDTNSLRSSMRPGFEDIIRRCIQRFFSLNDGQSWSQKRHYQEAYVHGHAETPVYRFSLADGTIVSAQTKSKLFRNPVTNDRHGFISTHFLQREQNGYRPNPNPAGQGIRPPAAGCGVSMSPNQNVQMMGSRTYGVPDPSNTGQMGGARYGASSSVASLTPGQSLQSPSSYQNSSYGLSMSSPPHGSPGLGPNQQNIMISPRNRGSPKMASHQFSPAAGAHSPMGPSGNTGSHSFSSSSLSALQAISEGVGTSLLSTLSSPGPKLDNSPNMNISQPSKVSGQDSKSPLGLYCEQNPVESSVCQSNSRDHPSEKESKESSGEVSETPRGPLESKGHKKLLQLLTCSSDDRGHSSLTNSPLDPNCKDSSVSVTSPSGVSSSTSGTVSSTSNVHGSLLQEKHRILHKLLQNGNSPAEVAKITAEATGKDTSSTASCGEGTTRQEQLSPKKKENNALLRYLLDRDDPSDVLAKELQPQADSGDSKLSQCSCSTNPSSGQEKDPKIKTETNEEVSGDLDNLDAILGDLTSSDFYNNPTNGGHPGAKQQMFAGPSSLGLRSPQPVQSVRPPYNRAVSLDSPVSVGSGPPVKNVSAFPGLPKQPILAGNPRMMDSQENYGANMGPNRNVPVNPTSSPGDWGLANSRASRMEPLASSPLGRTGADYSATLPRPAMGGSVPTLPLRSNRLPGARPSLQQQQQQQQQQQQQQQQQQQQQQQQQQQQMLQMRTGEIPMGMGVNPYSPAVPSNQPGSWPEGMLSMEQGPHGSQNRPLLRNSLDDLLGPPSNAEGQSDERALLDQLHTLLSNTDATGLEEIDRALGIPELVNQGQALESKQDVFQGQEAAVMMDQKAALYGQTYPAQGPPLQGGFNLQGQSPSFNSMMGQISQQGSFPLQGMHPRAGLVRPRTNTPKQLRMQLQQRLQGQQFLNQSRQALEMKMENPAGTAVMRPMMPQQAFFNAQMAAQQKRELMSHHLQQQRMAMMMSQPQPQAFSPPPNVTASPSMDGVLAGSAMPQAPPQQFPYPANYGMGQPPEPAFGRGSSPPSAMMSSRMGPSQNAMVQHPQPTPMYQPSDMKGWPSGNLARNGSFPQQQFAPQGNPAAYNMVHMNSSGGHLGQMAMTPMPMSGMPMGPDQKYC
An asterisk follows results filed as active; i = inactive; . = not tested or not shown.

SMILES	IMP-1 inhibitor	UBC9 SUMO inh	T cell modulator	VIM-2 inhibitor	CTSL1 counter	p-CIP stab down
Cc1cccc(NC(=O)COC(=O)CSc2ccccc2)c1C	.	.	i	.	.	.
COCc1cc(C)nc2sc(C(=O)Nc3cccc(OC)c3)c(N)c12	-1	22	195	0	-9	-4
Cc1cccc(CCNC(=O)Cc2ccc(NC3=NC4CS(=O)(=O)CC4S3)cc2)c1 (stereo not given)	-6	4	440	0	-4	-11
CN(C(=O)c1cnccn1)c1c(N)n(Cc2ccccc2)c(=O)[nH]c1=O	.	.	406	.	-2	.
CCCCC(=O)Nc1cccc(C(=O)N/N=C/c2ccc(OC)cc2OC)c1	-3	19	422	-3	0	4
N#Cc1nc(-c2ccc(OCc3ccc(Cl)cc3)cc2)oc1NCCCn1ccnc1	-4	-19	592	-5	-4	-5
Cc1ccc2c(=O)n3c(nc2c1)C(Cc1ccccc1)NC(=O)c1cc(Cl)ccc1-3 (stereo not given)	.	.	0.0*	.	.	.
CC1C/C(=N\NC(N)=S)c2cc(Cl)ccc2S1 (stereo not given)	-1	49	162	-1	68*	-6
O=C(/C=C/c1ccco1)NC(=S)Nc1ccc(C(=O)O)cc1	1	45	637	0	-3	-10
O=C(C[C@H]1C/C=C\CC[C@@H](Cc2ccc(F)cc2)C(=O)O[C@@H](c2ccccc2)CNC1=O)N[C@@H](CO)Cc1ccccc1	.	.	658	.	.	.
O=C1C(Cl)=C(NCCN2CCCCC2)C(=O)c2ccccc21	-5	23	276	-3	54*	.
CCOc1cc(C2C(C#N)=C(N)Oc3n[nH]c(C)c32)ccc1OCCN1CCOCC1 (stereo not given)	-1	20	895	1	0	-16
COc1ccc(OCC(O)CN2CCC(CN3C(=O)c4cccc5cccc(c45)C3=O)CC2)cc1 (stereo not given)	.	.	436	.	6	.
CC(O)c1nc2ccccc2n1CCCCOc1ccccc1 (stereo not given)	38*	-6	556	6	0	-9
COc1ccc(S(=O)(=O)Nc2ccc(O)c(Sc3ncn[nH]3)c2)cc1	-2	11	330	-4	-3	-8
Cc1cc(OC(C)C(=O)NCc2ccncc2)c2c(C)c(C)c(=O)oc2c1 (stereo not given)	-1	15	332	9.3*	2	-1
COc1cc(NC(=O)Cn2c(-c3cncs3)nc3ccccc32)cc(OC)c1OC	-3	22	313	8.6*	-3	-8
CC(C)OCCCNC(=O)Nc1cccc2ccccc12	-3	12	332	-2	2	-12
CC(NCc1ccc(S(N)(=O)=O)cc1)C(=O)Nc1cccc(Cl)c1 (stereo not given)	-1	7	334	-4	-3	-8
Cc1ccccc1Cn1c(C)cc(C)c(C#N)c1=O	4.5*	-3	363	-2	4	0
CC(CNc1nc2ccc(Cl)cc2n2cnnc12)c1ccccc1 (stereo not given)	0	-17	147	-2	-2	-10
O=C(O)CN1C(=O)/C(=C\c2cc(Br)ccc2OCc2ccc([N+](=O)[O-])cc2)SC1=S	0	51*	116	2	9	-10
Cc1cccc(C(CC(=O)N2CCCCC2)c2ccccc2)c1O (stereo not given)	-2	4	154	-1	-4	2
C=CCN1C(=O)C(Cc2ccc(F)cc2)S/C1=N/N=C/c1ccco1 (stereo not given)	-1	-2	0.0*	2	8	-7
Cc1cccc(C)c1NC(=O)CNC(=O)CCCc1c[nH]c2ccccc12	.	.	817	.	2	.
SMILES	IMP-1 inhibitor	UBC9 SUMO inh	T cell modulator	VIM-2 inhibitor	CTSL1 counter	p-CIP stab down
C/C(=N\Nc1ccc(S(N)(=O)=O)cc1[N+](=O)[O-])c1cccnc1	-5	-1	236	-3	3	-10
Cn1c2ccc(Cl)cc2c2nc3ccccc3nc21	-4	89	961	-2	4	4
C=CCn1c(Cc2nc3ccccc3[nH]2)n[nH]c1=S	-6	-5	523	-6	-2	0
COc1cc(CN(CC2CCCO2)C(=O)c2cccs2)cc(OC)c1OC (stereo not given)	0	8	518	-1	18*	-2
CCOC(=O)C1CCN(c2cc3c(cc2NC(=O)c2ccccc2F)n(C)c(=O)n3C)CC1	18*	23	i	1	-1	9
CC(CC(=O)N1CCN(S(=O)(=O)c2ccc(Cl)cc2)CC1)n1cncn1 (stereo not given)	-3	8	312	-5	-3	0
Cc1ccc(C(=O)OCC(=O)NC2CCCCC2)cc1S(=O)(=O)N1CCCCC1	.	.	206	.	.	.
CS(=O)(=O)c1ccc(C(=O)NCC2(N3CCCCC3)CCCCC2)cc1	-3	-2	325	-4	29*	-9
C=CCc1c(C)nc(SC)nc1Nc1ccc(C(C)=O)cc1	-4	-8	488	8.1*	3	6
CCOc1ccc2c(c1)c1nc3ccccc3nc1n2C	0	19	169	8.4*	.	9
Cc1ccc(NC(=S)N2CCN(CCN3C(=O)c4cccc5cccc(c45)C3=O)CC2)cc1	-7	6	453	8.1*	4	6
COC(=O)C1=C(Nc2ccccc2NC(=O)CCCC(=O)O)CSC1	4.5*	4	401	1	-3	8
O=C(O)c1cccc(NC(=O)c2ccccc2NC(=O)c2cccc([N+](=O)[O-])c2)c1	1	2	282	1	3	-10
O=C(O)COc1ccc(Br)cc1/C=C1/SC(=O)N(CC(=O)N2CCCC2)C1=O	43*	-1	227	-1	-3	2
Cc1nc2ccccc2c2oc(C(=O)N3CCCC(C)C3)cc12 (stereo not given)	-1	-7	270	9.6*	0	-3
COc1ccc(-c2nn(C)c(=O)c3ccccc23)cc1CNC(=O)c1ccco1	0	-3	270	8.9*	4	0
CCN1CCN(c2nc3ccccc3n3cnnc23)CC1	-1	1	277	1	11	7
Cc1ccc(N2/C(=N/c3nc(C)cc(C)n3)NC(=O)CC2C(=O)O)cc1 (stereo not given)	-3	9	447	-2	-2	10
O=C(CCl)Nc1cccc(Oc2ccccc2)c1	-5	10	145	-5	43*	-25
CCOC(=O)c1nc(-c2ccccc2)oc1N(C)C	0	16	456	1	3	-10
CC(NCC(O)COCCC12CC3CC(CC(C3)C1)C2)c1ccccc1 (stereo not given)	-2	-1	430	-1	0	1
N#CC1=C(N)Oc2c(ccc3ccccc23)C1c1cccs1 (stereo not given)	-3	29	231	-1	0	-3
COc1cccc(C(=O)Nc2ccc(NC(C)=O)cn2)c1	-1	-17	538	1	20*	2
O=C(/C=C/c1ccncc1)c1ccc(NC(=O)c2ccccc2F)cc1	2	70*	233	0	-1	-4
O=C(c1cc(Cl)ccc1[N+](=O)[O-])N1CCc2ccccc2C1	-4	1	270	-3	-1	-19
CC(C)CN(C(=O)CSc1n[nH]c(-c2cccs2)n1)C1CCS(=O)(=O)C1 (stereo not given)	.	.	308	.	.	.
